Converted amounts (≈) assume the structure as drawn.
Assays:
[1] = In vitro growth inhibitory activity for effect on melting temperature of DNA was determined
Procedure, shortened: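 DNA thermal denaturation; ΔTm = Tm of DNA-drug complex minus Tm of DNA. Drug 1.4×10⁻⁴ M, DNA (P) 1.4×10⁻³ M in 0.01 M phosphate buffer pH 7.0 with 5×10⁻³ M EDTA and 5% dimethyl sulfoxide.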

Homo sapiens [2] = species: Homo sapiens; experiment: (§1) In vitro growth inhibitory activity against human lymphoblastic leukemia cells; assay type: functional; settings: read-out: ID50 (the source's name)
Procedure, shortened: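 CCRF-CEM human lymphoblastic leukemia cells in log-phase growth; compounds dissolved in Me₂SO, final growth medium 1% Me₂SO.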

[3] = Therapeutic Index measured as the MTD/MED ratio compared to that of compound 3; settings: read-out: Therapeutic index
Procedure, shortened: (§2)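 Therapeutic index is MTD/MED, with ip dosing in 10% dimethyl sulfoxide-saline on a qd 1-4 or q4d 1, 5, 9 schedule. MED is the dose giving a 40% increase in life span over control in P-388-bearing mice. MTD is the LD10 in tumor-free male CDF1 mice (18-23 g) over 21 days, read from a log dose vs. percent mortality plot and averaged over 2-3 experiments.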

[4] = Therapeutic Index measured as the MTD/MED ratio compared to that of compound 4; settings: read-out: Therapeutic index; procedure, shortened: as §2
P388 [5] = experiment: Antitumor activity against P-388 lymphocytic leukemia in CDF1 hybrid male mice measured as percent increase in lifespan( 0.15 mg/kg),ip; assay type: functional; settings: Mus musculus
Procedure, shortened: (§3)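 Male CDF1 mice (18-23 g) were inoculated ip with 10⁶ P-388 cells on day 0. Drug was given ip in 10% dimethyl sulfoxide-saline on days 1, 5 and 9. Test solutions were kept at 0-4 °C, protected from light, and checked periodically for stability and homogeneity by TLC and HPLC. Read-out was survival, median survival time, increase in life span and tumor-free cures per 7 animals.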

P388 [6] = experiment: Maximum tolerated dose was determined compared to 7-(2,3-Epoxypropoxy)-actinomycin D against P-388 leukemia in mice(4 days); assay type: functional, Mus musculus
Procedure, shortened: (§4)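 Tumor-free male CDF1 mice (18-23 g) received a broad dose range ip in 10% dimethyl sulfoxide-saline, either on days 1, 5, 9 (three injections) or on 4 successive days (qd 1-4). Deaths were recorded over 21 days. MTD was the dose lethal to 10% (LD10), taken from a plot of log dose vs percent mortality. Average of two experiments.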

Homo sapiens [7] = species: Homo sapiens; experiment: as §1; assay type: functional; settings: read-out: ID50 (the source's name); remark: listed apart in the source
Procedure, shortened: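 Human CCRF-CEM lymphoblastic leukemia cells were used in log-phase growth. Compounds were dissolved in Me2SO, and the final growth medium contained 1% Me2SO. Test solution homogeneity was checked by TLC and HPLC at each test.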

P388 [8] = experiment: Maximum tolerated dose was determined compared to 7-(2,3-Epoxypropoxy)-actinomycin D against P-388 leukemia in mice(3 days); assay type: functional, Mus musculus; procedure, shortened: as §4
P388 [9] = experiment: Number of mice with P-388 lymphocytic leukemia cured.( 0.6 mg/kg),ip; 0/7; assay type: functional, Mus musculus
P388 [10] = experiment: Number of mice with P-388 lymphocytic leukemia cured( 3 mg/kg),ip; 0/7; assay type: functional, Mus musculus; procedure, shortened: as §3
P388 [11] = experiment: Number of mice with P-388 lymphocytic leukemia cured(0.15 mg/kg),ip.; 0/7; assay type: functional, Mus musculus; procedure, shortened: as §3
P388 [12] = experiment: Antitumor activity against P-388 lymphocytic leukemia in CDF1 hybrid male mice measured as median survival time (0.3 mg/kg),ip; assay type: functional, Mus musculus; procedure, shortened: as §3
P388 [13] = experiment: Antitumor activity against P-388 lymphocytic leukemia in CDF1 hybrid male mice measured as percent increase in lifespan( 1.8 mg/kg),ip; assay type: functional; settings: Mus musculus; procedure, shortened: as §3
P388 [14] = experiment: Number of mice with P-388 lymphocytic leukemia cured.(1.8 mg/kg),ip; 0/7; assay type: functional, Mus musculus
P388 [15] = experiment: Antitumor activity against P-388 lymphocytic leukemia in CDF1 hybrid male mice measured as median survival time (0.15 mg/kg),ip; assay type: functional, Mus musculus; procedure, shortened: as §3
P388 [16] = experiment: Antitumor activity against P-388 lymphocytic leukemia in CDF1 hybrid male mice measured as median survival time ( 1.2 mg/kg),ip; assay type: functional, Mus musculus; procedure, shortened: as §3
P388 [17] = experiment: Minimum effective dose was determined compared to 7-(2,3-Epoxypropoxy)-actinomycin D against P-388 leukemia in mice(4 days); assay type: functional, Mus musculus
Procedure, shortened: (§5)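 MED was the dose (mg/kg) giving a 40% increase in life span over control in mice bearing ip P-388 leukemia. Drug was given ip in 10% dimethyl sulfoxide-saline on a q4d 1, 5, 9 (three injections) or qd 1-4 (four injections) schedule.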

P388 [18] = experiment: Antitumor activity against P-388 lymphocytic leukemia in CDF1 hybrid male mice measured as percent increase in lifespan( 0.6 mg/kg),ip; assay type: functional; settings: Mus musculus; procedure, shortened: as §3
P388 [19] = experiment: Antitumor activity against P-388 lymphocytic leukemia in CDF1 hybrid male mice measured as percent increase in lifespan( 3 mg/kg),ip; assay type: functional; settings: Mus musculus; procedure, shortened: as §3
P388 [20] = experiment: Antitumor activity against P-388 lymphocytic leukemia in CDF1 hybrid male mice measured as median survival time (1.8 mg/kg),ip; assay type: functional, Mus musculus; procedure, shortened: as §3
P388 [21] = experiment: Antitumor activity against P-388 lymphocytic leukemia in CDF1 hybrid male mice measured as median survival time (3 mg/kg),ip; assay type: functional, Mus musculus; procedure, shortened: as §3
P388 [22] = experiment: Minimum effective dose was determined compared to 7-(2,3-Epoxypropoxy)-actinomycin D against P-388 leukemia in mice(3 days); assay type: functional, Mus musculus; design: unit: mg/kg; procedure, shortened: as §5
P388 [23] = experiment: Antitumor activity against P-388 lymphocytic leukemia in CDF1 hybrid male mice measured as percent increase in lifespan( 1.2 mg/kg),ip; assay type: functional; settings: Mus musculus; procedure, shortened: as §3
P388 [24] = experiment: Number of mice with P-388 lymphocytic leukemia cured(1.2 mg/kg),ip; 0/7; assay type: functional, Mus musculus; procedure, shortened: as §3
P388 [25] = experiment: Number of mice with P-388 lymphocytic leukemia cured.( 0.3 mg/kg),ip; 0/7; assay type: functional, Mus musculus
P388 [26] = experiment: Antitumor activity against P-388 lymphocytic leukemia in CDF1 hybrid male mice measured as percent increase in lifespan(0.3 mg/kg),ip; assay type: functional, Mus musculus; procedure, shortened: as §3
P388 [27] = experiment: Antitumor activity against P-388 lymphocytic leukemia in CDF1 hybrid male mice measured as median survival time ( 0.6 mg/kg),ip; assay type: functional, Mus musculus; procedure, shortened: as §3

Question: For `CCN(CC)C(=O)c1c2nc3c(C(=O)N(CC)CC)cc(OCC(O)CO)c(C)c3oc-2c(C)c(=O)c1N` (stereo unspecified), which DNA melting temperature shift (ΔTm) [1] is on record?
Answer: 0 °C

Question: And the IC50 (Homo sapiens [2])?
Answer: ~10 µg/mL (≈ 18.9 µM)

Question: Which results are given for `CCN(CC)C(=O)c1c2nc3c(C(=O)N(CC)CC)cc(OCC4CO4)c(C)c3oc-2c(C)c(=O)c1N` (stereo unspecified)?
Answer: DNA melting temperature shift (ΔTm) [1]: 0 °C; IC50 (Homo sapiens [2]): 9 µg/mL (≈ 17.6 µM)

Question: With `Cc1c2oc3c(C)c(OCC(O)CO)cc(C(=O)N[C@@H]4C(=O)N[C@H](C(C)C)C(=O)N5CCC[C@H]5C(=O)N(C)CC(=O)N(C)[C@@H](C(C)C)C(=O)O[C@@H]4C)c3nc-2c(C(=O)N[C@@H]2C(=O)N[C@H](C(C)C)C(=O)N3CCC[C@H]3C(=O)N(C)CC(=O)N(C)[C@@H](C(C)C)C(=O)O[C@@H]2C)c(N)c1=O` (stereo partly specified) as the molecule, how does the selectivity ratio [3] read?
Answer: 12

Question: And the selectivity ratio [4]?
Answer: 6

Question: With `Cc1c2oc3c(C)c(O)c(N)c(C(=O)N[C@@H]4C(=O)N[C@H](C(C)C)C(=O)N5CCC[C@H]5C(=O)N(C)CC(=O)N(C)[C@@H](C(C)C)C(=O)O[C@@H]4C)c3nc-2c(C(=O)N[C@@H]2C(=O)N[C@H](C(C)C)C(=O)N3CCC[C@H]3C(=O)N(C)CC(=O)N(C)[C@@H](C(C)C)C(=O)O[C@@H]2C)cc1=O` [listing 1 of 2 here] as the molecule, how does the ILS at 0.15 mg/kg (P388 [5]) read?
Answer: 10%

Question: What about the MTD (P388 [6]) of the same molecule?
Answer: 2

Question: And the IC50 (Homo sapiens [7])?
Answer: 0.95 µg/mL (≈ 0.747 µM)

Question: What about the MTD (P388 [8]) of the same molecule?
Answer: 4.2

Question: And the Cure (P388 [9])?
Answer: 0

Question: And the Cure (P388 [10])?
Answer: 0

Question: And the Cure (P388 [11])?
Answer: 0

Question: And the MST (P388 [12])?
Answer: 17 days

Question: And the ILS at 1.8 mg/kg (P388 [13])?
Answer: 136%

Question: And the Cure (P388 [14])?
Answer: 0

Question: And the MST (P388 [15])?
Answer: 12 days

Question: What about the MST (P388 [16]) of the same molecule?
Answer: 25 days

Question: And the MED (P388 [17])?
Answer: 0.2

Question: And the ILS at 0.6 mg/kg (P388 [18])?
Answer: 89%

Question: And the ILS at 3 mg/kg (P388 [19])?
Answer: 37%

Question: What about the MST (P388 [20]) of the same molecule?
Answer: 26 days

Question: What about the MST (P388 [21]) of the same molecule?
Answer: 15 days

Question: And the MED (P388 [22])?
Answer: 0.275

Question: What about the ILS at 1.2 mg/kg (P388 [23]) of the same molecule?
Answer: 127%

Question: And the Cure (P388 [24])?
Answer: 0

Question: And the Cure (P388 [25])?
Answer: 0

Question: And the ILS (P388 [26])?
Answer: 55%

Question: And the MST (P388 [27])?
Answer: 21 days

Question: With `Cc1c2oc3c(C)c(O)c(N)c(C(=O)N[C@@H]4C(=O)N[C@H](C(C)C)C(=O)N5CCC[C@H]5C(=O)N(C)CC(=O)N(C)[C@@H](C(C)C)C(=O)O[C@@H]4C)c3nc-2c(C(=O)N[C@@H]2C(=O)N[C@H](C(C)C)C(=O)N3CCC[C@H]3C(=O)N(C)CC(=O)N(C)[C@@H](C(C)C)C(=O)O[C@@H]2C)cc1=O` [listing 2 of 2 here] as the molecule, how does the selectivity ratio [3] read?
Answer: 15

Question: And the selectivity ratio [4]?
Answer: 10

Source: ChEMBL document CHEMBL1121953, “Carbon-7 substituted actinomycin D analogues as improved antitumor agents: synthesis and DNA-binding and biological properties” (J Med Chem, 1982)
